Data reported in ChEMBL document CHEMBL1221188, “Small-molecule activation of procaspase-3 to caspase-3 as a personalized anticancer strategy” (Nat Chem Biol, 2006).
Activity calls are given as the source filed them. The calls are words filed in the database; no cut-off is given here.

Legend:
Caspase-3 [1] = target: T1, Caspase-3 (Homo sapiens, UniProt P42574); test: Activation of N-terminal His6-tagged recombinant procaspase-3 expressed in Escherichia coli assessed as hydrolysis of acetyl-DEVD-p-nitroanilide after 2 hrs by SDS-PAGE
T1 sequence (P42574 whole entry): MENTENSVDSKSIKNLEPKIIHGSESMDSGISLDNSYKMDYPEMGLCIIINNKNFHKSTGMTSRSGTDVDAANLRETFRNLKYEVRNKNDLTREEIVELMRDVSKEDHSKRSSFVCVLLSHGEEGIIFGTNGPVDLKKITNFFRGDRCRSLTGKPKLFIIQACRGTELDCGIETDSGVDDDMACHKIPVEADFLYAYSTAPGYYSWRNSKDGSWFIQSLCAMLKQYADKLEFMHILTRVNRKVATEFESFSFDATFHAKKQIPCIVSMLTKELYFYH

HL-60 [2] = test: Induction of apoptosis in human HL60 cells assessed as increase in caspase-3 activity at 10 uM after 12 hrs; type: functional, cell-based
In short: (§1)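 HL-60 cells were treated with a range of drug concentrations for various times, then washed. They were lysed by sonication in ice-cold caspase assay buffer and given Ac-DEVD-pNA. Absorbance at 405 nm was read every 2 min for 2 h, and the cleavage rate came from the linear slope.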

HL-60 [3] = test: Induction of apoptosis in human HL60 cells assessed as increase in PARP1 cleavage at 10 uM after 12 hrs by fluorescence assay; type: functional, cell-based
HL-60 [4] = test: Induction of apoptosis in human HL60 cells assessed as mitochondrial membrane depolarization at 10 uM after 12 hrs by fluorescence assay; type: functional, cell-based
In short: (§2)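 HL-60 cells exposed to drug in DMSO or DMSO alone for various times, stained with JC-9 dye for 10 min at room temperature, then analysed by flow cytometry at 525/675 nm on 50,000 cells. Depolarization was derived from the red-channel shift.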

HL-60 [5] = test: Induction of apoptosis in human HL60 cells assessed as increase in PARP1 cleavage at 100 uM after 12 hrs by fluorescence assay; type: functional, cell-based
In short: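 HL-60 cells given NAD+ with or without drug for various times, then lysed in PARP buffer with 25 mM H2O2 (60 min, 37 °C). Remaining NAD+ was measured fluorometrically after KOH/acetophenone (10 min, 4 °C) and formic acid (5 min, 110 °C). PARP activity is expressed relative to control wells.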

HL-60 [6] = test: Induction of apoptosis in human HL60 cells assessed as increase in caspase-3 activity at 100 uM up to 2 hrs; type: functional; in short: as §1
ACHN = test: Antitumor activity against human ACHN cells xenografted in BALB/c mouse assessed as tumor growth at 5 mg administered via pellet measured after 54 days of tumor implantation
In short: (§3)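 Ovariectomized female athymic BALB/c nu/nu mice; ACHN cells in Matrigel injected subcutaneously into four flanks. After 4 weeks (mean tumor area 34.3 mm2), 20-mg cholesterol pellets with 0, 1 or 5 mg drug implanted subcutaneously; six mice per group. Tumor volume v = 0.5·a·b2 measured weekly. Food intake over two consecutive 24-h periods at study end (8 weeks post-implant).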

HL-60 [7] = test: Induction of apoptosis in human HL60 cells assessed viable cells at 5 uM after 28 hrs using annexin V-propidium iodide staining by flow cytometry; type: functional
[8] = Plasma concentration in BALB/c mouse xenografted with human ACHN cells at 5 mg administered via pellet measured after 54 days of tumor implantation; type: ADME, organism-based
Mus musculus [9] = test: Toxicity in BALB/c mouse xenografted with human ACHN cells assessed as effect on food intake at 5 mg administered via pellet measured after 54 days of tumor implantation; type: organism-based; conditions: in vivo, other, 1296 h; in short: as §3
HL-60 [10] = test: Induction of apoptosis in human HL60 cells assessed late apoptotic cells at 5 uM after 28 hrs using annexin V-propidium iodide staining by flow cytometry; type: functional
NCI-H226 [11] = test: Antitumor activity against human NCI-H226 cells xenografted in po dosed BALB/c mouse administered SID for 21 days assessed as retardation of tumor growth measured after 1 week post last dose; type: functional, organism-based
In short: (§4)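 Male athymic BALB/c nude mice, 5 weeks old; 2 × 10^6 NCI-H226 cells injected subcutaneously into the flanks, eight mice per group, three tumors per mouse. Once tumors reached about 50 mm3 (~4 weeks), 0, 50 or 100 mg/kg was given by oral gavage in 24:1 vegetable oil/DMSO once daily for 21 d. Caliper volume (v = 0.5·a·b2) and body weight tracked; killed 1 week later.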

NCI-H226 [12] = test: Antitumor activity against human NCI-H226 cells isolated from BALB/c mouse xenograft assessed as decrease in metastatic tumor burden at 100 mg/kg, po administered from day 1 to 4 and day 7 to 11 measured after 28 days by imaging assay; type: functional, organism-based; design: dose 100 mg/kg
In short: (§5)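 Male athymic nude mice received 2 × 10^6 NCI-H226 cells by tail-vein injection. Dosing was 100 mg/kg by oral gavage in 24:1 vegetable oil/DMSO once daily on days 1–4 and 7–11, against vehicle, four mice per group. Body weight was followed. At 28 d the lungs were examined, sectioned, stained and imaged for tumor burden.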

Caspase-3 [13] = target: Caspase-3 (Homo sapiens, UniProt P42574, D179A); test: Activation of N-terminal His6-tagged recombinant procaspase-3 D179A mutant expressed in Escherichia coli assessed as hydrolysis of acetyl-DEVD-p-nitroanilide after 2 hrs by SDS-PAGE; conditions: in the assay text read “by spectrophotometry” for “by SDS-PAGE”
In short: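 Alanine substitution in the procaspase-3 safety-catch Asp-Asp-Asp triad (Asp179, Asp180, Asp181). The wild-type or mutant proenzyme was incubated with a range of compound concentrations for 12 h at 37 °C. Ac-DEVD-pNA was then added and absorbance at 405 nm was read every 2 min for 2 h. Activity was taken from the linear-phase slope and expressed as relative increase per mutant.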

HL-60 [14] = test: Induction of apoptosis in human HL60 cells assessed early apoptotic cells at 5 uM after 28 hrs using annexin V-propidium iodide staining by flow cytometry; type: functional
HL-60 [15] = test: Induction of apoptosis in human HL60 cells assessed as mitochondrial membrane depolarization at 100 uM after 12 hrs by fluorescence assay; type: functional, cell-based; in short: as §2
Mus musculus [16] = test: Toxicity in BALB/c mouse xenografted with human NCI-H226 cells assessed as effect on body weight at 100 mg/kg, po administered from day 1 to 4 and day 7 to 11 measured after 28 days; type: organism-based; design: dose 100 mg/kg, route oral; conditions: in vivo, 672 h; in short: as §5
NCI-H226 [17] = test: Induction of apoptosis in human NCI-H226 cells isolated from BALB/c mouse xenograft assessed as DNA fragmentation at 50 mg/kg, po SID for 21 days measured after 1 week post last dose by TUNEL assay; type: functional, organism-based; design: dose 50 mg/kg
In short: (§6)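 Subcutaneous NCI-H226 tumors from nude mice dosed orally (50 or 100 mg/kg daily for 21 d in 24:1 vegetable oil/DMSO) were resected at end of study, sectioned and scored by TUNEL staining.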

HL-60 [18] = test: Induction of apoptosis in human HL60 cells assessed late apoptotic cells at 100 uM after 20 hrs using annexin V-propidium iodide staining by flow cytometry; type: functional
In short: (§7)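 HL-60 cells treated 20 h at 37 °C with 100 µM drug in DMSO or DMSO alone; washed, stained with annexin V–Alexa Fluor 488 (15 min, 23 °C) plus propidium iodide; flow cytometry at 525 and 675 nm, ≥50,000 cells per experiment.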

[19] = Cytotoxicity against human colon cells after 24 hrs by MTS/PMS assay; type: cell-based; conditions: Colon cell
HL-60 [20] = test: Induction of apoptosis in human HL60 cells assessed early apoptotic cells at 100 uM after 20 hrs using annexin V-propidium iodide staining by flow cytometry; type: functional; in short: as §7
[21] = Cytotoxicity against human colon cancer cells after 24 hrs by MTS/PMS assay; type: functional, cell-based; conditions: Cancer cell lines
HL-60 [22] = test: Inhibition of apoptosis in human HL60 cells at 100 uM after 24 hrs using annexin V-propidium iodide staining by flow cytometry in presence of pan-caspase inhibitor Z-VAD-FMK; type: functional, cell-based
Mus musculus [23] = test: Toxicity in BALB/c mouse xenografted with human NCI-H226 cells assessed as effect on body weight at 50 to 100 mg/kg, po SID for 21 days measured after 1 week post last dose; type: organism-based; design: dose 50-100 mg/kg, route oral; conditions: in vivo, 168 h; in short: as §4
HL-60 [24] = test: Induction of apoptosis in human HL60 cells assessed non-viable necrotic cells at 5 uM after 28 hrs using annexin V-propidium iodide staining by flow cytometry; type: functional
NCI-H226 [25] = test: Induction of apoptosis in human NCI-H226 cells isolated from BALB/c mouse xenograft assessed as DNA fragmentation at 100 mg/kg, po SID for 21 days measured after 1 week post last dose by TUNEL assay; type: functional, organism-based; design: dose 100 mg/kg; in short: as §6
HL-60 [26] = test: Induction of apoptosis in human HL60 cells assessed non-viable necrotic cells at 100 uM after 20 hrs using annexin V-propidium iodide staining by flow cytometry; type: functional; in short: as §7
HL-60 [27] = test: Induction of apoptosis in human HL60 cells assessed as chromatin condensation at 100 uM after 20 hrs measured by Hoechst-33258 staining; type: functional, cell-based
In short: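 HL-60 cells were treated 20 h with 100 µM drug in DMSO against a DMSO control. Cells were then fixed in ice-cold ethanol overnight at 4 °C and stained with Hoechst-33258 for 30 min at room temperature. Condensed chromatin was viewed microscopically at 400× magnification.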

HL-60 [28] = test: Induction of apoptosis in human HL60 cells assessed as increase in caspase-3 activity at 100 uM after 12 hrs; type: functional, cell-based; in short: as §1
NCI-H226 [29] = test: Antitumor activity against human NCI-H226 cells xenografted in BALB/c mouse assessed as suppression of tumor metastasis at 100 mg/kg, po administered from day 1 to 4 and day 7 to 11 measured after 28 days; type: functional, organism-based; design: dose 100 mg/kg; in short: as §5
HL-60 [30] = test: Induction of apoptosis in human HL60 cells assessed viable cells at 100 uM after 20 hrs using annexin V-propidium iodide staining by flow cytometry; type: functional; in short: as §7

Chain of Caspase-3 (Homo sapiens, UniProt P42574, D179A) (P42574 176-277 D179A limits assumed, one chain of several): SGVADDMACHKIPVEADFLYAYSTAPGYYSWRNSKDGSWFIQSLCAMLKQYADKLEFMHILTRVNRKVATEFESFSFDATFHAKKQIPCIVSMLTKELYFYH

Compound: c1ccc(CN2CCNCC2)cc1
- EC50 (Caspase-3 [1]): > 50 µM

Compound: CN1CCN(CC(=O)N/N=C/c2ccccc2O)CC1
- EC50 (Caspase-3 [1]): > 50 µM

Compound: C/C=N/NC(=O)CN1CCN(Cc2ccccc2)CC1
- EC50 (Caspase-3 [1]): > 50 µM

Compound: NNC(=O)CN1CCN(Cc2ccccc2)CC1
- EC50 (Caspase-3 [1]): > 50 µM

Compound: CCOC(=O)CN1CCN(Cc2ccccc2)CC1
- EC50 (Caspase-3 [1]): > 50 µM

Compound: c1ccc(CN2CCN(Cc3ccccc3)CC2)cc1
- EC50 (Caspase-3 [1]): > 50 µM

Compound: O=C(CN1CCN(Cc2ccccc2)CC1)N/N=C/c1ccccc1
- EC50 (Caspase-3 [1]): > 50 µM

Compound: COc1cc([C@@H]2c3cc4c(cc3[C@@H](O[C@@H]3O[C@@H]5CO[C@@H](C)O[C@H]5[C@H](O)[C@H]3O)[C@H]3COC(=O)[C@H]23)OCO4)cc(OC)c1O
- Activity (HL-60 [2]): Active
- Activity (HL-60 [3]): Active
- Activity (HL-60 [4]): Active
- Activity (HL-60 [5]): Active

Compound: CCOC(=O)CN1CCNCC1 [ETHYL PIPERAZINOACETATE]
- EC50 (Caspase-3 [1]): > 50 µM

Compound: C=CCc1cccc(/C=N/NC(=O)CN2CCN(Cc3ccccc3)CC2)c1O [PAC-1]
- Activity (HL-60 [6]): 50%
- Activity (ACHN): Active
- inhibition (ACHN): Active
- Activity (HL-60 [7]): 10.26%
- concentration at 1296 h [8]: 4.4 nM
- Activity (HL-60 [3]): Active
- Activity (Mus musculus [9]): Non-toxic
- Activity (HL-60 [10]): 8.73%
- inhibition (NCI-H226 [11]): Dose-dependent effect
- Activity (NCI-H226 [12]): Active
- EC50 (Caspase-3 [13]): 131 µM
- Activity (HL-60 [14]): 80.75%
- Activity (HL-60 [15]): inactive
- Activity (Mus musculus [16]): Non-toxic
- Activity (NCI-H226 [17]): Active
- Activity (HL-60 [18]): 9.6%
- IC50 [19]: 5.02 µM
- Activity (HL-60 [20]): 80.2%
- IC50 [21]: 0.003 µM
- Activity (HL-60 [22]): inactive
- Activity (Mus musculus [23]): Non-toxic
- Activity (HL-60 [24]): 0.26%
- Activity (NCI-H226 [25]): Active
- Activity (HL-60 [26]): 0.4%
- Activity (HL-60 [5]): Active
- Activity (HL-60 [27]): Active
- Activity (HL-60 [28]): Active
- Activity (NCI-H226 [29]): Active
- Activity (HL-60 [30]): 9.8%
